Only a selection was taken, and hits are over-represented in it overall.
IDH1 mut inh = inhibitors of IDH1 R132H reductase, primary screen, biochemical, plate reader, single point; diaphorase/resazurin fluorescence, 60 min; inhibition, % at 10 µM; 0.18% of 70,000 active; in the data active means inhibition above about 34%; inconclusive means no clear call, values can overlap the other calls; inactive means below about 11%;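 further: 0% = DMSO and 100% = no enzyme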
KDM4C inh = inhibitors of GASC-1 (KDM4C) histone demethylase, primary screen, biochemical, single concentration HTS. GST-KDM4C 2-372, H3K9me3 peptide, LANCE TR-FRET. inhibition, % at 12.5 µM. Lysine-specific demethylase 4C (Homo sapiens), Q9H3R0. 0.15% of 96,000 active;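 active means mean replicate inhibition above about 25%, with at least 55% of replicates also reaching it, limit read from the data, passing the limit was not always enough; inconclusive means only one of those two conditions met; inactive means neither condition met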
Target sequence (Q9H3R0 2-372 limits assumed): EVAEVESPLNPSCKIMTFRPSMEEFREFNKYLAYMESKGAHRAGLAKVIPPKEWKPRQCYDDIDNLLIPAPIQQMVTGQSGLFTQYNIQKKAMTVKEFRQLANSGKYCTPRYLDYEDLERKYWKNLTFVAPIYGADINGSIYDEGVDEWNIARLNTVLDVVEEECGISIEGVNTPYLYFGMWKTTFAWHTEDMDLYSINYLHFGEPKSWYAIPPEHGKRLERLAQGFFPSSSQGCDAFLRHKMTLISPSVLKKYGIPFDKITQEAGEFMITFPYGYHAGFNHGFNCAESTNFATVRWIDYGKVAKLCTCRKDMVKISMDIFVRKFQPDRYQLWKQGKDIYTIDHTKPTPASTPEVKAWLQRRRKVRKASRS
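Material: N-terminal GST-fused human GASC-1 (KDM4C) fragment, residues 2-372. Input: 10 nM enzyme. Incubation: enzyme reaction 30 min, then detection 60 min, both room temperature. Doses: one test concentration per compound. Read-out basis: inhibition from TR-FRET ratio decrease. Detection: LANCE TR-FRET, excitation 340 nm, emissions 618 and 671 nm.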
T cruzi growth-1 = T. cruzi intracellular proliferation inhibitors, primary screen, cell-based, beta-gal Tulahuen parasites, NIH3T3 host, luminescence | T. cruzi beta-gal in NIH3T3, GalScreen luminescence, 90 h | inhibition, % at 8.34 µM | 5.9% of 77,000 active;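 active means mean inhibition above about 93%, with at least 55% of replicates each passing it, limit read from the data, passing the limit was not always enough; inconclusive means only one of those two conditions holds; inactive means neither condition holds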
T cruzi growth-2 = T. cruzi intracellular proliferation inhibitors, confirmation, cell-based, NIH3T3 host, beta-gal parasite, luminescence, cherry-pick; shares compounds with T cruzi growth-1; T. cruzi beta-gal in NIH3T3, GalScreen luminescence, 90 h; inhibition, % at 8.35 µM; 72% of 5,600 active;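 active means mean replicate inhibition above about 95% and at least 55% of replicates individually reaching it, limit read from the data; inconclusive means only one of the two criteria is met; inactive means neither criterion is met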
T cruzi growth-3 = inhibitors of intracellular T. cruzi replication, confirmation, NIH3T3 host cells, beta-gal parasites, cherry-pick, set 2 | inhibition, % at 2.09 µM | 21% of 5,600 active | shares compounds with T cruzi growth-1 | T. cruzi beta-gal in NIH3T3, GalScreen luminescence, 90 h | AID 651740, 2012;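 active means mean inhibition above about 95%, with at least 55% of replicates also reaching it, limit read from the data; inconclusive means meets just one of the two conditions; inactive means meets neither condition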;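 further: plate controls were neutral control median for no effect and positive control median for full effect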
3T3 cytotox = cytotoxicity in mouse NIH/3T3 fibroblasts, confirmation, cytotoxicity control for T. cruzi proliferation inhibitor project, cell-based, cherry-pick, single point. shares compounds with T cruzi growth-1. NIH/3T3 viability, CellTiter-Glo ATP luminescence, 90 h. cytotoxicity (signal decrease), % at 8.35 µM. 14% of 5,600 active;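 active means mean signal decrease across replicates above about 35% based on untreated-well scatter, with enough replicates individually passing, limit read from the data; inconclusive means no rule stated though some were filed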;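 further: 0% = median of neutral control wells and 100% = median of positive control wells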
NIH3T3 tox 2 = NIH/3T3 fibroblast cytotoxicity, confirmation, cytotoxicity control, cell-based, cherry-pick, single point, set 2; shares compounds with T cruzi growth-1; NIH/3T3 viability, CellTiter-Glo ATP luminescence, 90 h; inhibition, % at 24.9 µM; 56% of 5,600 active; AID 651744, 2012;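 active means mean loss of cell viability signal at or above a set limit, and enough replicates individually reaching it; inconclusive means meets only the mean limit or only the replicate share; inactive means meets neither condition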;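 further: 0% = median of neutral control wells and 100% = median of positive control wells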
* hit, by the source's call; ? = inconclusive; nt = not tested or not shown.

SMILES	IDH1 mut inh	KDM4C inh	T cruzi growth-1	T cruzi growth-2	T cruzi growth-3	3T3 cytotox	NIH3T3 tox 2
COC(=O)c1c(NC(=O)COc2cc(C)ccc2C)sc2c1CCC2	0	nt	nt	nt	nt	nt	nt
O=C(C[C@H]1CC[C@@H]2[C@H](COC[C@H](O)CN2C(=O)Nc2cccc(Cl)c2)O1)N1CCCCC1	nt	0	-62	nt	nt	nt	nt
C[C@@H]1CN([C@@H](C)CO)C(=O)c2cc(NS(=O)(=O)c3ccc(Cl)cc3)ccc2O[C@@H](C)CCCCO[C@H]1CN(C)CC1CCCCC1	nt	0	108*	88	29	?	102*
O=C1CSC(C23CC4CC(CC(C4)C2)C3)N1 (stereo not given)	1	nt	nt	nt	nt	nt	nt
C[C@@H]1CN([C@@H](C)CO)S(=O)(=O)c2ccc(C#CC(C)(C)O)cc2O[C@H]1CN(C)C(=O)C1CC1	nt	-1	102*	-31	-52	4	47*
O=C(C[C@H]1CC[C@H]2[C@@H](COC[C@H](O)CN2S(=O)(=O)c2ccc(F)cc2)O1)N[C@H]1CCN(Cc2ccccc2)C1	nt	1	100*	70	53	-11	-21
C[C@@H]1CN([C@@H](C)CO)C(=O)c2cc(C3=CCCCC3)cnc2O[C@@H]1CN(C)Cc1ccccc1	-1	0	?	100*	33	-9	48*
C[C@@H]1CCCCO[C@H](CN(C)C(=O)CCCN(C)C)[C@H](C)CN([C@@H](C)CO)C(=O)c2cc(NS(C)(=O)=O)ccc2O1	1	2	17	nt	nt	nt	nt
CN(C1CCCCC1)S(=O)(=O)c1cc(Br)cc2c1N(C(=O)C1CC1)CC2	-4	nt	nt	nt	nt	nt	nt
Cn1cnc(CCNC(=O)C[C@H]2CC[C@H]3[C@@H](COC[C@H](O)CN3C(=O)Nc3ccc(Cl)cc3)O2)c1	nt	-2	44	nt	nt	nt	nt
Cc1ccc(S(=O)(=O)Nc2ccc3c(c2)C(=O)N([C@H](C)CO)C[C@H](C)[C@@H](CN(C)S(=O)(=O)c2ccc(Cl)cc2)OCCCC[C@H](C)O3)cc1	5	-2	89	nt	nt	nt	nt
C[C@H]1CN([C@@H](C)CO)C(=O)c2cc(C#CC3CCCCC3)cnc2O[C@@H]1CN(C)S(=O)(=O)c1ccccc1	nt	-1	?	111*	80	13	87*
Cc1ccc(-c2ccc3c(c2)O[C@H](CN(C)Cc2ccncc2)[C@H](C)CN([C@@H](C)CO)S3(=O)=O)cc1	nt	3	119*	90	80	?	99*
C[C@H](CO)N1C[C@H](C)[C@H](CN(C)S(=O)(=O)c2cccc(F)c2)Oc2ncc(C#Cc3ccc(F)cc3)cc2C1=O	1	-3	80	nt	nt	nt	nt
Cc1cc(C)cc(N(C(C)C(=O)Nc2cccc(C(F)(F)F)c2)S(C)(=O)=O)c1 (stereo not given)	-1	nt	nt	nt	nt	nt	nt
CCNC(=O)[C@@H]1[C@@H](CO)[C@@H]2Cn3c(ccc(-c4ccc(OC)cc4)c3=O)[C@@H]2N1Cc1ccccc1	nt	4	100*	6	-25	-13	0
CCCNC(=O)N1[C@@H](C#N)[C@H](c2ccc(C3=CCCCC3)cc2)[C@@H]1CO	nt	2	103*	98*	107*	21	33*
COc1ccc(S(=O)(=O)N2CCOCC2)cc1C(=O)NCCN1CCOCC1	0	nt	nt	nt	nt	nt	nt
CC(C)(O)C#Cc1ccc([C@H]2[C@@H](CO)N3CCCCN(C(=O)c4ccc(F)cc4)C[C@H]23)cc1	nt	-1	112*	48	13	-13	-7
C[C@@H]1CCCCO[C@@H](CN(C)S(=O)(=O)c2ccccc2)[C@H](C)CN([C@@H](C)CO)C(=O)c2cc(NS(=O)(=O)c3ccccc3)ccc2O1	1	2	48	nt	nt	nt	nt
C[C@@H]1CN([C@H](C)CO)S(=O)(=O)c2ccc(/C=C/c3ccccc3)cc2O[C@@H]1CN(C)C(=O)c1ccccc1	0	nt	123*	105*	77	79*	79*
CC(C)NC(=O)Nc1cccc2c1O[C@H](CN(C)S(=O)(=O)c1cccs1)[C@H](C)CN([C@H](C)CO)C2=O	2	-1	7	nt	nt	nt	nt
Cc1ccc(-c2csc3nnc(SCC(=O)N4CCOCC4)n23)cc1	1	nt	nt	nt	nt	nt	nt
C[C@H]1CCCCO[C@@H](CN(C)CC2CCCCC2)[C@@H](C)CN([C@@H](C)CO)C(=O)c2cc(NC(=O)Nc3ccccc3)ccc2O1	-1	-1	90	nt	nt	nt	nt
CN1c2ccc(-c3ccccc3F)cc2[C@H]2[C@H](CCN2C(=O)Cc2ccccn2)[C@@H]1CO	nt	3	88	nt	nt	nt	nt
SMILES	IDH1 mut inh	KDM4C inh	T cruzi growth-1	T cruzi growth-2	T cruzi growth-3	3T3 cytotox	NIH3T3 tox 2
O=C(C1CCCC1)N1CCCCN2[C@H](CO)[C@H](c3ccc(C#CC4CC4)cc3)[C@@H]2C1	nt	nt	120*	117*	96*	40*	16
Cc1ccccc1-c1ccc([C@H]2[C@H]3CN(C(=O)Nc4cccc(F)c4)CCCCN3[C@H]2CO)cc1	nt	1	92	nt	nt	nt	nt
Cc1ccccc1S(=O)(=O)N(C)C[C@H]1OCc2ccccc2-c2ccccc2C(=O)N([C@H](C)CO)C[C@@H]1C	-5	-1	?	95*	31	-6	2
Cc1cccc(S(=O)(=O)N(C)C[C@H]2OCc3ccccc3-c3c(n(C)c4ccccc34)C(=O)N([C@H](C)CO)C[C@@H]2C)c1	nt	-4	75	nt	nt	nt	nt
C[C@@H]1CCCCO[C@@H](CN(C)Cc2ccc3c(c2)OCO3)[C@@H](C)CN([C@@H](C)CO)C(=O)c2cc(NC(=O)Nc3ccc(F)cc3)ccc2O1	4	-2	98*	110*	81	-3	17
Cc1nc(C)c(C(=O)C2C(=O)C(=O)N(CCCN3CCOCC3)C2c2ccncc2)s1 (stereo not given)	0	nt	nt	nt	nt	nt	nt
COc1ccc(NC(=O)CSc2nc3ccc([N+](=O)[O-])cc3s2)cc1Cl	0	nt	nt	nt	nt	nt	nt

Assay outcomes from PubChem.
